Measured values: ChEMBL document CHEMBL3351795, “Discovery of Cathepsin S Inhibitor LY3000328 for the Treatment of Abdominal Aortic Aneurysm” (ACS Med Chem Lett, 2014)
Values after ≈ are worked out from the molar mass of the structure shown. Active and inactive are the calls of the source. The calls are words filed in the database; no cut-off is given here.

Key:
Cathepsin S [1] = biological target: Cathepsin S (Homo sapiens, UniProt P25774); test: Inhibition of human cathepsin S using benzyloxycarbonyl-L-Leucyl-L-Arginine 4-Methyl-coumaryl-7-amide substrate by FRET assay
Cathepsin S (Homo sapiens, UniProt P25774), sequence (P25774 whole entry): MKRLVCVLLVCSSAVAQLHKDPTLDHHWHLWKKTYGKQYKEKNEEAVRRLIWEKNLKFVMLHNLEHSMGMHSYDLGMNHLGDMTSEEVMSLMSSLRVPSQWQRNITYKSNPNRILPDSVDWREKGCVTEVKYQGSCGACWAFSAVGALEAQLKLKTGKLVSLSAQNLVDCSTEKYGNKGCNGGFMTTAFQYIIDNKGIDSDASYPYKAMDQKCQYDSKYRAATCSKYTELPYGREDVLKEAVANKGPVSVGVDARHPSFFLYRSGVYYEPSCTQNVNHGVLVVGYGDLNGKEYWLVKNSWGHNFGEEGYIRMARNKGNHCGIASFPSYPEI

Cathepsin S [2] = biological target: Cathepsin S (Mus musculus, UniProt O70370); test: Inhibition of mouse cathepsin S using benzyloxycarbonyl-L-Leucyl-L-Arginine 4-Methyl-coumaryl-7-amide substrate by FRET assay
Cathepsin S (Mus musculus, UniProt O70370), sequence (O70370 whole entry): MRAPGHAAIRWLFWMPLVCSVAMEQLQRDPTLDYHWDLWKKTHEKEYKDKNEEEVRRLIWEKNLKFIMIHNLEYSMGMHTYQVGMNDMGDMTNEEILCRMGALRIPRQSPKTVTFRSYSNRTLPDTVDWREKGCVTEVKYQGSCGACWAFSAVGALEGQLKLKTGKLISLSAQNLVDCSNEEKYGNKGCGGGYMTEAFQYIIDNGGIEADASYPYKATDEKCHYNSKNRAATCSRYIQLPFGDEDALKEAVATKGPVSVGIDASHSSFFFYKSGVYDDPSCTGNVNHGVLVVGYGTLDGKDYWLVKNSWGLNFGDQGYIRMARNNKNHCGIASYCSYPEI

Rattus norvegicus = species on record: Rattus norvegicus; test: Inhibition of rat cathepsin S G137C mutant using benzyloxycarbonyl-L-Leucyl-L-Arginine 4-Methyl-coumaryl-7-amide substrate by FRET assay
Procathepsin L = Procathepsin L (Homo sapiens, UniProt P07711); test: Inhibition of human cathepsin L using benzyloxycarbonyl-L-Leucyl-L-Arginine 4-Methyl-coumaryl-7-amide substrate by FRET assay
Procathepsin L, sequence (P07711 whole entry): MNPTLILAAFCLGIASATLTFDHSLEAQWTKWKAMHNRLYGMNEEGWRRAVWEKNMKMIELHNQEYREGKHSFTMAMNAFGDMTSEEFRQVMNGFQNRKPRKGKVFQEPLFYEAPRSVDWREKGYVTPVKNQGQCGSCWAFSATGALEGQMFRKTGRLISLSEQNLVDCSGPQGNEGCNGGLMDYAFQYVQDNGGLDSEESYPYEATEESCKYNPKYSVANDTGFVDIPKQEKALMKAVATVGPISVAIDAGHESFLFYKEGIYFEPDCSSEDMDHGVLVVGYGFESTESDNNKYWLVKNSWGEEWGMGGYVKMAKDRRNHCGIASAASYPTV

[3] = Lipophilicity, log P of the compound; format: physicochemical; conditions: octanol/water
[4] = Lipophilicity, log D of the compound at pH 4.0; format: physicochemical; conditions: buffer
[5] = Dissociation constant, basic pKa of the compound; format: physicochemical
[6] = Solubility in simulated gastric fluid; format: ADME
[7] = Oral bioavailability in Beagle dog at 3 mg/kg; format: ADME, organism-based, Canis lupus familiaris; conditions: in vivo
[8] = Clearance in Beagle dog at 1 mg/kg, iv or 3 mg/kg, po; format: ADME, organism-based, Canis lupus familiaris; conditions: in vivo
[9] = Volume of distribution in Beagle dog at 1 mg/kg, iv or 3 mg/kg, po; format: ADME, organism-based, Canis lupus familiaris; conditions: in vivo
CYP3A4 = CYP3A4 (Homo sapiens, UniProt P08684); test: Inhibition of CYP3A4 (unknown origin) using midazolam substrate at 10 uM; format: ADME; conditions: probe midazolam
CYP3A4, sequence (P08684 whole entry): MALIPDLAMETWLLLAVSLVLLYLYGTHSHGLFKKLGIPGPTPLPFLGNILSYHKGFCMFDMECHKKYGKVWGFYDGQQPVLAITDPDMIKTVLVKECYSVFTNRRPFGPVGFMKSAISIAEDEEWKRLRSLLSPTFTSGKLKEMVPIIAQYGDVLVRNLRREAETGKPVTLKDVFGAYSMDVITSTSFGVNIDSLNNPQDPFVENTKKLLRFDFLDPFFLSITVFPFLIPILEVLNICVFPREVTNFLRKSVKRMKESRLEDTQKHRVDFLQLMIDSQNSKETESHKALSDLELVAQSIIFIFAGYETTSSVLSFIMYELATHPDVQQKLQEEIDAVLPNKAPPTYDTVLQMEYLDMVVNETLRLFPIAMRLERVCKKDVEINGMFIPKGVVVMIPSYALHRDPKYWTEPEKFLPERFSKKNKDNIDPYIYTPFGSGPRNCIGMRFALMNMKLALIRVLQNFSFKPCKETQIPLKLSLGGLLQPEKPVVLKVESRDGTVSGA

CYP2D6 = CYP2D6 (Homo sapiens, UniProt P10635); test: Inhibition of CYP2D6 (unknown origin) using bufuralol substrate at 10 uM; format: ADME; conditions: probe bufuralol
CYP2D6, sequence (P10635 whole entry): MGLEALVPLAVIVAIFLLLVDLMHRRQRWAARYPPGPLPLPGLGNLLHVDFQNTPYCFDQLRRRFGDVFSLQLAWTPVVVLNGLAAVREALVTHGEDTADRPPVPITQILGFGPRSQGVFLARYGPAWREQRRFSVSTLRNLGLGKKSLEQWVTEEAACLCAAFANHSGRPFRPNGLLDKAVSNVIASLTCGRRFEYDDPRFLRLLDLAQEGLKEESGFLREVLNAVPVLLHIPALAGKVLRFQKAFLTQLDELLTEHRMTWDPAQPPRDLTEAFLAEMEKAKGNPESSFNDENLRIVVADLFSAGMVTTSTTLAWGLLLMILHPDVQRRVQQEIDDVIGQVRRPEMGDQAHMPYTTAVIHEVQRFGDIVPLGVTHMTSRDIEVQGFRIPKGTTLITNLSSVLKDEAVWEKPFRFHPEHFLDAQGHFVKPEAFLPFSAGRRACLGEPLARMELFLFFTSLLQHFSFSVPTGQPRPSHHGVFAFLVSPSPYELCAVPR

CYP2C9 = CYP2C9 (Homo sapiens, UniProt P11712); test: Inhibition of CYP2C9 (unknown origin) using diclofenac substrate at 10 uM; format: ADME; conditions: probe diclofenac
CYP2C9, sequence (P11712 whole entry): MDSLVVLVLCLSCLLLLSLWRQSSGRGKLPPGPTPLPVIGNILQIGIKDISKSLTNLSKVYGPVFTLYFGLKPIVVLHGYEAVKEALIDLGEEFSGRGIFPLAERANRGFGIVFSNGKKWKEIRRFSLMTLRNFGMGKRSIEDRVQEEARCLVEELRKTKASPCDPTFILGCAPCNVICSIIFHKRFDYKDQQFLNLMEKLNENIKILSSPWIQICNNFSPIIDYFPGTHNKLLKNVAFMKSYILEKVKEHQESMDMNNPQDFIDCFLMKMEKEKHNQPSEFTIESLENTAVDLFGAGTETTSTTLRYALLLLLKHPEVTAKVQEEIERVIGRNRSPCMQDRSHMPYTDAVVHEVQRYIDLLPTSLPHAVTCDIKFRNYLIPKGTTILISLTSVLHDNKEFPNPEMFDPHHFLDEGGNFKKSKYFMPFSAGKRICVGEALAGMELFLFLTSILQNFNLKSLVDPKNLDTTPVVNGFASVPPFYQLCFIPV

[10] = Drug metabolism in mouse liver microsomes after 30 mins at 4 uM; format: ADME; conditions: read-out: Drug metabolism
[11] = Drug metabolism in rat liver microsomes after 30 mins at 4 uM; format: ADME; conditions: read-out: Drug metabolism
[12] = Drug metabolism in dog liver microsomes after 30 mins at 4 uM; format: ADME, Canis lupus familiaris; conditions: read-out: Drug metabolism
[13] = Drug metabolism in human liver microsomes after 30 mins at 4 uM; format: ADME; conditions: read-out: Drug metabolism
MDCK = test: Permeability from apical to basolateral side in MDCK cells at 2.5 uM incubated for 1 hr; format: ADME, cell-based, Canis lupus familiaris; conditions: dog
Mus musculus [14] = test: Inhibition of CaCl2-induced abdominal aortic aneurysm in 129SvEv mouse assessed as reduction in aortic diameter at 1 to 30 mg/kg dosed through oral gavage BID for 4 weeks with first dose given one day prior to surgery; format: functional, organism-based; conditions: Abdomen
hERG = hERG (Homo sapiens, UniProt Q12809); test: Displacement of [3H]astemizole form human ERG expressed in HEK293 cell membranes at 100 uM; conditions: HEK293 cell membranes that express human ERG, probe [3H]astemizole
hERG, sequence (Q12809 whole entry): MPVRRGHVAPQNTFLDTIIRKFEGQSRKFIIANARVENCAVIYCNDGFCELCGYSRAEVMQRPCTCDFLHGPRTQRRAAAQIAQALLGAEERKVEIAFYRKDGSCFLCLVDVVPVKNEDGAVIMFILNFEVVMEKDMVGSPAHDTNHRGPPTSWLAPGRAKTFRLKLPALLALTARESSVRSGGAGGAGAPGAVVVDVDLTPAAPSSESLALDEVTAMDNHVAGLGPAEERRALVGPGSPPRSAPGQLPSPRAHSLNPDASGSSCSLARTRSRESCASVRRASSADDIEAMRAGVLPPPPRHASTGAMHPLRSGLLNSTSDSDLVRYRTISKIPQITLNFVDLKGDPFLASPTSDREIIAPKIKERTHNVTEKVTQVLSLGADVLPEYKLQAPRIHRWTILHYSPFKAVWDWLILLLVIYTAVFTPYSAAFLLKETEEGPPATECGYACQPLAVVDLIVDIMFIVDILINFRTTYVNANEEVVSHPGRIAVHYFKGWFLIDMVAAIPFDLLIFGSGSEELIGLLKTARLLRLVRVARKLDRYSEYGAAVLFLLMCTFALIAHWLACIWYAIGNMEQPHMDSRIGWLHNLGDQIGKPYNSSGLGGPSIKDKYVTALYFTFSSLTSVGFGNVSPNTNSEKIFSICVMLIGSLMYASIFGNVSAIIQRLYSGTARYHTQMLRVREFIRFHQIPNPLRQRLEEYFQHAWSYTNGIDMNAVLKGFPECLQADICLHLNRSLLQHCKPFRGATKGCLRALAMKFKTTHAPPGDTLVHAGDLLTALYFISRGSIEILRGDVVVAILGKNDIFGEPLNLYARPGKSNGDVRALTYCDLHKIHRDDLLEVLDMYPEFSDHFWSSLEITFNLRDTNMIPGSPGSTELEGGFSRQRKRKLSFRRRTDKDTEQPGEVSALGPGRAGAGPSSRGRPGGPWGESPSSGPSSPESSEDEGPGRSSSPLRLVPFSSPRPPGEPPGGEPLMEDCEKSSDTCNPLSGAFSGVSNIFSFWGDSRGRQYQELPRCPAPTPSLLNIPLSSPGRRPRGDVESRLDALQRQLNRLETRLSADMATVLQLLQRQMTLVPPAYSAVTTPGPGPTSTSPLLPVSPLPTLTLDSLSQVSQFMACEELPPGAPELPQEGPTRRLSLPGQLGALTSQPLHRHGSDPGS

Plasma [15] = test: Stability in human plasma assessed as loss of parent compound after 30 mins; format: ADME, cell-free; conditions: 0.5 h
In short: (§1)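 Compound incubated in human or rat plasma for up to 30 min; loss of parent compound tested for statistical significance.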

Plasma [16] = test: Stability in rat plasma assessed as loss of parent compound after 30 mins; format: ADME, cell-free; conditions: 0.5 h; in short: as §1
Mus musculus [17] = test: Inhibition of CaCl2-induced abdominal aortic aneurysm in 129SvEv mouse assessed as reduction in aortic diameter at 1 mg/kg dosed through oral gavage BID for 4 weeks with first dose given one day prior to surgery; format: functional; conditions: Abdomen
Mus musculus [18] = test: Inhibition of CaCl2-induced abdominal aortic aneurysm in 129SvEv mouse assessed as reduction in aortic diameter at 3 mg/kg dosed through oral gavage BID for 4 weeks with first dose given one day prior to surgery; format: functional; conditions: Abdomen
Mus musculus [19] = test: Inhibition of CaCl2-induced abdominal aortic aneurysm in 129SvEv mouse assessed as reduction in aortic diameter at 10 mg/kg dosed through oral gavage BID for 4 weeks with first dose given one day prior to surgery; format: functional; conditions: Abdomen
Mus musculus [20] = test: Inhibition of CaCl2-induced abdominal aortic aneurysm in 129SvEv mouse assessed as reduction in aortic diameter at 30 mg/kg dosed through oral gavage BID for 4 weeks with first dose given one day prior to surgery; format: functional; conditions: Abdomen
[21] = AUC (0 to 24 hrs) in 129SvEv mouse model of CaCl2-induced abdominal aortic aneurysm at 1 mg/kg dosed through oral gavage BID for 4 weeks with first dose given one day prior to surgery; format: ADME, organism-based, Abdomen; set-up: time < 24 hr, dose 1 mg/kg, route oral; conditions: in vivo
[22] = AUC (0 to 24 hrs) in 129SvEv mouse model of CaCl2-induced abdominal aortic aneurysm at 3 mg/kg dosed through oral gavage BID for 4 weeks with first dose given one day prior to surgery; format: ADME, organism-based, Abdomen; set-up: time < 24 hr, dose 3 mg/kg, route oral; conditions: in vivo
[23] = AUC (0 to 24 hrs) in 129SvEv mouse model of CaCl2-induced abdominal aortic aneurysm at 10 mg/kg dosed through oral gavage BID for 4 weeks with first dose given one day prior to surgery; format: ADME, organism-based, Abdomen; set-up: time < 24 hr, dose 10 mg/kg, route oral; conditions: in vivo
[24] = AUC (0 to 24 hrs) in 129SvEv mouse model of CaCl2-induced abdominal aortic aneurysm at 30 mg/kg dosed through oral gavage BID for 4 weeks with first dose given one day prior to surgery; format: ADME, organism-based, Abdomen; set-up: time < 24 hr, dose 30 mg/kg, route oral; conditions: in vivo

SMILES	IC50 (Cathepsin S [1]) [nM]	IC50 (Cathepsin S [2]) [nM]	inhibition (Rattus norvegicus)	logP [3]	logD [4]	pKa [5]	solubility [6] [µg/mL]	bioavailability [7] [%]	clearance [8] [mL/min/kg]	Vd [9] [L/kg]	inhibition at 10 µM (CYP3A4) [%]	inhibition at 10 µM (CYP2D6) [%]	inhibition at 10 µM (CYP2C9) [%]	metabolised at 0.5 h, 4 µM [10] [%]	metabolised at 0.5 h, 4 µM [11] [%]	metabolised at 0.5 h, 4 µM [12] [%]	metabolised at 0.5 h, 4 µM [13] [%]	permeability (MDCK) [%]	inhibition (Mus musculus [14])	also measured
CNC(=O)O[C@H]1CCc2ccc(N3CCN(C4COC4)CC3)cc2[C@@H]1NC(=O)c1ccc(F)cc1	12.4	3.91	inactive	2.24	1.2	5	1130 (≈ 2340 µM)	> 75	< 4	< 1	< 15	< 15	< 15	< 20	< 20	< 20	< 20	> 4	Dose-dependent effect	
CNC(=O)O[C@H]1COc2ccc(N3CCN(C4COC4)CC3)cc2[C@@H]1NC(=O)c1ccc(F)cc1	7.7	1.67	inactive	2.24	1	5.11	1440 (≈ 2970 µM)	> 75	< 4	< 1	< 15	< 15	< 15	< 20	< 20	< 20	< 20	> 4	Dose-dependent effect	inhibition at 100 µM (hERG): 6%; Stability (Plasma [15]): Stable; Stability (Plasma [16]): Stable; inhibition in vivo at 1 mg/kg (Mus musculus [17]): 58%; inhibition in vivo at 3 mg/kg (Mus musculus [18]): 83%; inhibition in vivo at 10 mg/kg (Mus musculus [19]): 87%; inhibition in vivo at 30 mg/kg (Mus musculus [20]): 87%; AUC(0-t) at 24 h [21]: 756 ng·h/mL; AUC(0-t) at 24 h [22]: 2330 ng·h/mL; AUC(0-t) at 24 h [23]: 5880 ng·h/mL; AUC(0-t) at 24 h [24]: 35400 ng·h/mL
CN1CCN(C(=O)Nc2ccc3c(c2)C(NC(=O)c2ccccc2)CCC3)CC1 (centres undefined)	1290	2780	inactive																	

Second part, led by results:

IC50 (Cathepsin S [1]) [nM]	IC50 (Cathepsin S [2]) [nM]	inhibition (Rattus norvegicus)	logP [3]	logD [4]	pKa [5]	solubility [6] [µg/mL]	bioavailability [7] [%]	clearance [8] [mL/min/kg]	Vd [9] [L/kg]	inhibition at 10 µM (CYP3A4) [%]	inhibition at 10 µM (CYP2D6) [%]	inhibition at 10 µM (CYP2C9) [%]	metabolised at 0.5 h, 4 µM [10] [%]	metabolised at 0.5 h, 4 µM [11] [%]	metabolised at 0.5 h, 4 µM [12] [%]	metabolised at 0.5 h, 4 µM [13] [%]	permeability (MDCK) [%]	SMILES	inhibition (Mus musculus [14])	also measured
1170	1570	inactive																O=C(N[C@@H]1CCCc2ccc(/N=C/N3CCCCCC3)cc21)c1ccc(Br)cc1		IC50 (Procathepsin L): > 100000 nM
4000	3930	inactive																CN1CCN(c2ccc3c(c2)C(NC(=O)c2ccccc2)CCC3)CC1 (centres undefined)		
